Reference: ChEMBL document CHEMBL4304816, “A Novel Biphenyl-based Chemotype of Retinoid X Receptor Ligands Enables Subtype and Heterodimer Preferences” (ACS Med Chem Lett, 2019)
Active and inactive are the calls of the source. The rule behind the calls is not given here.

Assays:
Format in all cases: cell-based
[1] = biological target: T1, Retinoic acid receptor alpha (Homo sapiens) (UniProt P10276); test: Agonist activity at Gal4-LBD fused RARalpha (unknown origin) expressed in HEK293T cells at 20 uM after 14 to 16 hrs by dual-Glo luciferase assay
T1 sequence (whole entry): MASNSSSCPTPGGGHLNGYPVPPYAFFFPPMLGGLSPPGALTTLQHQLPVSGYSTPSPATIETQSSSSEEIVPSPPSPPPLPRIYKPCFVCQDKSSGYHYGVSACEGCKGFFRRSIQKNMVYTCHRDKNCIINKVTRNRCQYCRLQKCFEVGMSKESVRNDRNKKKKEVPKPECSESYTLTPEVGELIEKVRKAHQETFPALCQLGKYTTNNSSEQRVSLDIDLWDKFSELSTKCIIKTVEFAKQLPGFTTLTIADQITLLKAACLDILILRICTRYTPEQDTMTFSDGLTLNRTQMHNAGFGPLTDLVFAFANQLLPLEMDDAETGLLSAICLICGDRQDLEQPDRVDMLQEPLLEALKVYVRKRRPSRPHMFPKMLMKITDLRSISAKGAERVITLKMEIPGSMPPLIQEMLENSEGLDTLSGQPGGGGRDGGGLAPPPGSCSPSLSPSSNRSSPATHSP
Summary of the method: (§1)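 Gal4-hybrid reporter gene selectivity panel of related nuclear receptors (PPARα/β/γ, RARα/β/γ) in HEK293T cells. Activity is read as mean fold activation versus 0.1% DMSO vehicle, n ≥ 2.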

[2] = biological target: T2, Peroxisome proliferator-activated receptor delta (Homo sapiens) (UniProt Q03181); test: Agonist activity at Gal4-LBD fused PPARbeta (unknown origin) expressed in HEK293T cells at 20 uM after 14 to 16 hrs by dual-Glo luciferase assay; summary of the method: as §1
T2 sequence (whole entry): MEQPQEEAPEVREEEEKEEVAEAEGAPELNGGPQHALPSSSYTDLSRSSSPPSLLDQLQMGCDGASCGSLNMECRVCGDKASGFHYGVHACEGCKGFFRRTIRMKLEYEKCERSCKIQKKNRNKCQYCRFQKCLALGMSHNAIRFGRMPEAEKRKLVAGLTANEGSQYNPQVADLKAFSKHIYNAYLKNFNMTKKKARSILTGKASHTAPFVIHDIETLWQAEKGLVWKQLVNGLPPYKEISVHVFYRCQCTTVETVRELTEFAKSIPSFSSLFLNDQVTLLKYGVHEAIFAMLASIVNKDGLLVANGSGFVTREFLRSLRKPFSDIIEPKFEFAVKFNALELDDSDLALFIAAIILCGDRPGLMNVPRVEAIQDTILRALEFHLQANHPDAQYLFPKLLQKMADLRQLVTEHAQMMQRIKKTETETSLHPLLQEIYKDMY

[3] = species: Homo sapiens; test: Agonist activity at full-length human PPARgamma/RXR expressed in HEK293T cells at 20 uM after 14 to 16 hrs by dual-glo luciferase reporter gene assay relative to untreated control
Summary of the method: (§2)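 RXR:PPARγ heterodimer reporter assay in HEK293T cells with test compound alone. Mean relative activation is taken versus 0.1% DMSO, from three independent experiments each run in duplicate.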

[4] = Agonist activity at full-length human RXR/LXR expressed in HEK293T cells at 20 uM after 14 to 16 hrs in presence of 1 uM T0901317 by dual-glo luciferase reporter gene assay relative to T0901317; conditions: HEK-293T, read-out: Activity
Summary of the method: (§3)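 Synergy format: the test compound was co-applied with the partner-receptor reference agonist at 1 μM, either T0901317 (RXR:LXR) or rosiglitazone (RXR:PPARγ). Relative synergistic activation was derived from three independent experiments, each in duplicate; mean reported.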

[5] = biological target: T3, Retinoic acid receptor RXR-alpha (Homo sapiens) (UniProt P19793); test: Agonist activity at Gal4-LBD fused RXRalpha (unknown origin) expressed in HEK293T cells at 0.1 to 3 uM after 14 to 16 hrs in presence of RXR antagonist HX531 by dual-Glo luciferase reporter gene assay
T3 sequence (whole entry): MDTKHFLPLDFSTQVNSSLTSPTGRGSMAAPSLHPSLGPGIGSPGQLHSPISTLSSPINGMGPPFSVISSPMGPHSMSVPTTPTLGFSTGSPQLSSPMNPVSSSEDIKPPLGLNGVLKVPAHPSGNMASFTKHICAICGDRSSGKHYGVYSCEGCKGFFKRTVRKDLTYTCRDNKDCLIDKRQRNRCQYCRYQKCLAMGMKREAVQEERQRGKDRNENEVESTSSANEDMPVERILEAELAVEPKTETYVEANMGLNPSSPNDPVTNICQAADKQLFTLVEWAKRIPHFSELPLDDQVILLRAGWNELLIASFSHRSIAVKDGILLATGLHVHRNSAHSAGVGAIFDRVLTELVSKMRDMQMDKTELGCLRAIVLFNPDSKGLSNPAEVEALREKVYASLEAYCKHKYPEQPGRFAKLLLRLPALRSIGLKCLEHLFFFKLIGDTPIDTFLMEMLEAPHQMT

[6] = biological target: T4, Retinoic acid receptor RXR-beta (Homo sapiens) (UniProt P28702); test: Agonist activity at Gal4-LBD fused RXRbeta (unknown origin) expressed in HEK293T cells at 0.1 to 3 uM after 14 to 16 hrs in presence of RXR antagonist HX531 by dual-Glo luciferase reporter gene assay
T4 sequence (whole entry): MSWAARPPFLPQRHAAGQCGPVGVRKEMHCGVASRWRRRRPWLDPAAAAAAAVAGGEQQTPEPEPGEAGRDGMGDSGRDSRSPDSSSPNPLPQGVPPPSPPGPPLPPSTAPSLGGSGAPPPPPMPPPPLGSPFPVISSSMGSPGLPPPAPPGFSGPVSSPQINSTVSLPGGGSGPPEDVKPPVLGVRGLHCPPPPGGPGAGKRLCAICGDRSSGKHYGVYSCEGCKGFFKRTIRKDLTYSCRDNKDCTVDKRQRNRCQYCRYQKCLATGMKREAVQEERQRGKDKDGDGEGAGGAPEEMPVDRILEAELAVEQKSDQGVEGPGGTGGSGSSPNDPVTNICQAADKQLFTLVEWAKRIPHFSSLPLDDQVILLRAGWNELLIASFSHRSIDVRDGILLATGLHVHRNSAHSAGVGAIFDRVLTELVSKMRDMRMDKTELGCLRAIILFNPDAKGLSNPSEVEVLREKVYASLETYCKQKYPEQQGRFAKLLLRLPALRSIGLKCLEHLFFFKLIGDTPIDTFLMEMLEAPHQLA

[7] = species: Homo sapiens; test: Agonist activity at full-length human PPARgamma/RXR expressed in HEK293T cells at 10 uM after 14 to 16 hrs by dual-glo luciferase reporter gene assay relative to untreated control; summary of the method: as §2
[8] = Agonist activity at full-length human RXR/LXR expressed in HEK293T cells at 10 uM after 14 to 16 hrs in presence of 1 uM T0901317 by dual-glo luciferase reporter gene assay relative to T0901317; conditions: HEK-293T, read-out: Activity; summary of the method: as §3

Activity [1]	Activity [2]	Activity [5]	Activity [6]	Structure (SMILES)	Activity [3]	activity at 20 µM [4]	Activity [7]	activity at 10 µM [8]
Active	Active			Cc1cc(-c2ccc(C(=O)O)cc2)cc(C(C)(C)C)c1	91%	70%		
		inactive	inactive	Cc1cc(-c2cc(C(F)(F)F)cc(C(F)(F)F)c2)ccc1CC(=O)O			139%	64%
